Source: ChEMBL document CHEMBL4680231, “A glutathione-responsive photosensitizer with fluorescence resonance energy transfer characteristics for imaging-guided targeting photodynamic therapy” (Eur J Med Chem, 2020)
The source made the active and inactive calls. No cut-off for these calls is given here.

Columns and labels:
[1] = Prodrug activation in human HeLa cells assessed as increase in fluorescence at 10 uM after 8 hrs in presence of GSH by flow cytometric analysis; assay type: cell-based
Outline: (§1)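 Cells (10^5 per confocal dish) were seeded in DMEM overnight at 37 °C, 5% CO2. They were pretreated with 5 mM GSH in DMEM, or medium alone, for 2 h, then washed. Compound at 10 μM was added for 8 h. Intracellular fluorescence was read by confocal microscopy (excitation 633 nm) or by flow cytometry under the same conditions.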

A549 [2] = assay: Induction of ROS generation in human A549 cells at 10 uM incubated for 12 hrs irradiated with 20 mW cm^-2 light in presence of GSH by DCFH-DA staining based confocal laser scanning microscopic method; assay type: functional, cell-based
Outline: (§2)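 Cells were seeded in confocal dishes overnight. Pretreatment was GSH 5 mM in DMEM for 2 h, or vitamin C 100 μM for 1 h, before compound at 10 μM for 12 h. DCFH-DA was added for 1 h, then 5 PBS washes and transfer to serum-free, phenol red-free DMEM. Cells were irradiated at 670 nm, 20 mW·cm⁻², for 3 min. Confocal imaging used λex 488 nm for DCF and 633 nm for the photosensitizer.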

A549 [3] = assay: Cytotoxicity against human A549 cells assessed as reduction cell viability preincubated for 24 hrs in dark condition followed by irradiated with 20 mW cm^-2 light by MTT assay; assay type: functional, cell-based
Outline: (§3)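 MTT assay. About 6000 cells per well were seeded and left overnight at 37 °C, 5% CO2. Compound was added at a range of concentrations in DMEM (1% DMSO, 0.05% Tween 80) for 24 h in the dark, then the medium was replaced. Irradiated wells received a 670 nm LED at 20 mW·cm⁻² for 2 min (2.4 J·cm⁻²); dark wells were not irradiated. Cells were incubated overnight, then MTT for 4 h, DMSO added, OD read at 490 nm. Three independent experiments, each in sextuplicate. IC50 is the concentration killing 50% of cells.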

[4] = Prodrug activation in mouse H22 cells assessed as increase in fluorescence at 10 uM after 8 hrs by confocal laser scanning microscopic method; assay type: cell-based; details: h22, 8 h; outline: as §1
Primary lung fibroblast = assay: Induction of ROS generation in human HELF cells at 10 uM incubated for 12 hrs irradiated with 20 mW cm^-2 light in presence of vitamin C by DCFH-DA staining based confocal laser scanning microscopic method; assay type: functional, cell-based; outline: as §2
[5] = Prodrug activation in HELF cells assessed as increase in fluorescence at 10 uM after 8 hrs in presence of GSH by flow cytometric analysis; assay type: cell-based; details: human, primary lung fibroblast; outline: as §1
HeLa = assay: Cytotoxicity against human HeLa cells assessed as reduction cell viability up to 10 uM after 24 hrs in dark condition by MTT assay; assay type: cell-based; outline: as §3
[6] = Prodrug activation in human A549 cells assessed as increase in fluorescence at 10 uM after 8 hrs by confocal laser scanning microscopic method; assay type: cell-based; details: a549, 8 h; outline: as §1
[7] = Drug localization in mitochondria of human A549 cells assessed as GSH mediated cleavage at 10 uM after 12 hrs by Mito-Tracker Green dye based confocal laser scanning microscopic method; assay type: ADME; details: a549, 12 h
Outline: (§4)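 Cells were seeded in confocal dishes overnight, then given compound at 10 μM for 12 h. Staining was DAPI for 20 min, or Lyso-Tracker Red or Mito-Tracker Green for 60 min, followed by 5 PBS washes. Images were taken by confocal microscopy with excitation/detection of 405/425-475 nm (DAPI), 543/550-620 nm (Lyso) and 488/510-570 nm (Mito). Colocalization was judged from line intensity profiles.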

H22 [8] = assay: Photodynamic antitumor activity against mouse H22 cells implanted in Kunming mouse assessed as increase in necrotic cells in tumour at 2 mg/kg, iv administered at […] post-implantation followed by irradiated with 100 mW/cm2 […] and measured up to 15 days by H and E staining based microscopic method; assay type: functional, organism-based; details: time 15.0 day
Outline: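 Mice carried subcutaneous H22 tumours of about 50 mm³ and were randomised into 5 groups of 5. They received saline or compound at 2 mg/kg (100 μL) i.v. on days 1, 4 and 7. Light groups were irradiated at 670 nm, 100 mW/cm², 12 h after each dose. Tumour volume and body weight were recorded daily for 15 days. Tumours were then excised and weighed, fixed in 4% paraformaldehyde, paraffin-embedded and H&E stained. Apoptotic and necrotic areas were scored microscopically.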

H22 [9] = assay: Cytotoxicity against mouse H22 cells assessed as reduction cell viability up to 10 uM after 24 hrs in dark condition by MTT assay; assay type: cell-based; details: h22, 24 h; outline: as §3
H22 [10] = assay: Cytotoxicity against mouse H22 cells assessed as reduction cell viability preincubated for 24 hrs in dark condition followed by irradiated with 20 mW cm^-2 light by MTT assay; assay type: functional, cell-based; outline: as §3
[11] = Prodrug activation in mouse H22 cells assessed as increase in fluorescence at 10 uM after 8 hrs in presence of GSH by flow cytometric analysis; assay type: cell-based; details: h22, 8 h; outline: as §1
[12] = Prodrug activation in DMF assessed as pseudo-first-order kinetics at 10 uM incubated for 720 mins in presence of 10 mM GSH by fluorescence spectroscopic analysis; details: 12 h
[13] = Photoactivity of compound in PBS with 0.05% Tween 80 assessed as singlet oxygen generation at 10 uM irradiated with 20 mW cm^-2 light in presence on GSH by DMA based fluorescence assay
[14] = Drug localization in lysosome of human A549 cells assessed as GSH mediated cleavage at 10 uM after 12 hrs by Lyso-Tracker Red dye based confocal laser scanning microscopic method; assay type: ADME, subcellular; details: a549, 12 h; outline: as §4
[15] = Drug localization in nucleus of human A549 cells assessed as GSH mediated cleavage at 10 uM after 12 hrs by DAPI dye based confocal laser scanning microscopic method; assay type: ADME, subcellular; details: a549, 12 h; outline: as §4
[16] = Prodrug activation in mouse H22 cells assessed as increase in fluorescence at 10 uM after 8 hrs in presence of GSH by confocal laser scanning microscopic method; assay type: cell-based; details: h22, 8 h; outline: as §1
[17] = Prodrug activation in DMF at 10 uM incubated for 720 mins in presence of 2 uM GSH by fluorescence spectroscopic analysis; details: 12 h
[18] = Drug uptake in Kunming mouse implanted with H22 cells at 2 mg/kg, iv and measured up to 24 hrs by FMT assay; assay type: ADME, organism-based; details: in vivo
Outline: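 Mice carried subcutaneous back tumours from H22 cells (10^7 cells/mL, 100 μL), used at about 50 mm³. They received a single tail-vein injection of 2 mg/kg (200 μL), with saline as control, 3 mice per group. Whole-body fluorescence molecular tomography was taken at 0, 2, 6, 12 and 24 h. At 24 h, tumour, heart, liver, spleen, lung and kidney were imaged ex vivo.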

[19] = Prodrug activation in DMF at 10 uM incubated for 720 mins in presence of 10 mM GSH by fluorescence spectroscopic analysis; details: 12 h

Drug metabolism [1] | Drug metabolism [4] | Drug metabolism [5] | Drug metabolism [6] | Drug metabolism [11] | Drug metabolism [16] | SMILES | Activity (A549 [2]) | Activity (Primary lung fibroblast) | Activity (HeLa) | Activity (H22 [8]) | Activity (H22 [9]) | Drug metabolism [13] | further results
Metabolite_Detected | Metabolite_Detected | Metabolite_Detected | Metabolite_Detected | Metabolite_Detected | Metabolite_Detected | COCCOCCOCCOc1ccc(/C=C/C2=[N+]3C(=C(c4ccc(OCc5cn(CCSSCCn6cc(COc7ccc(C8=C9C(C)=CC(/C=C/c%10ccc(N(C)C)cc%10)=[N+]9[B-](F)(F)n9c(/C=C/c%10ccc(N(C)C)cc%10)cc(C)c98)cc7)nn6)nn5)cc4)c4c(C)c(I)c(/C=C/c5ccc(OCCOCCOCCOC)cc5)n4[B-]3(F)F)C(C)=C2I)cc1 | Active | inactive | Non-Toxic | Active | Non-Toxic | Metabolite detected | IC50 (A549 [3]; A549, light or radiation study): 440 nM; Drug uptake [7]: Active; IC50 (H22 [10]; H22, light or radiation study): 480 nM; K [12]: 5.8 10^-3/min; Drug uptake [14]: Active; Drug uptake [15]: Not Active
Metabolite_Notdetected | Metabolite_Notdetected | Metabolite_Notdetected | Metabolite_Notdetected | Metabolite_Notdetected | Metabolite_Notdetected | COCCOCCOCCOc1ccc(/C=C/C2=[N+]3C(=C(c4ccc(OCc5cn(CCCCCCn6cc(COc7ccc(C8=C9C(C)=CC(/C=C/c%10ccc(N(C)C)cc%10)=[N+]9[B-](F)(F)n9c(/C=C/c%10ccc(N(C)C)cc%10)cc(C)c98)cc7)nn6)nn5)cc4)c4c(C)c(I)c(/C=C/c5ccc(OCCOCCOCCOC)cc5)n4[B-]3(F)F)C(C)=C2I)cc1 | inactive | inactive | Non-Toxic | Active | Non-Toxic | Metabolite not detected | Activity (A549 [3]): inactive; Drug metabolism [17]: Metabolite_Notdetected; Drug uptake [18]: Active; Drug metabolism [19]: Metabolite_Notdetected; Activity (H22 [10]): inactive
